Activity calls are given as the source filed them. No cut-off for these calls is given here.
How the values were obtained:
[1] = target: T1, Peroxisome proliferator-activated receptor alpha (Homo sapiens, UniProt Q07869); experiment: Agonist activity at Gal4-fused PPARalpha expressed in HEK293 cells after 18 hrs by dual luciferase reporter gene assay; format: functional, cell-based
T1 sequence (Q07869 whole entry): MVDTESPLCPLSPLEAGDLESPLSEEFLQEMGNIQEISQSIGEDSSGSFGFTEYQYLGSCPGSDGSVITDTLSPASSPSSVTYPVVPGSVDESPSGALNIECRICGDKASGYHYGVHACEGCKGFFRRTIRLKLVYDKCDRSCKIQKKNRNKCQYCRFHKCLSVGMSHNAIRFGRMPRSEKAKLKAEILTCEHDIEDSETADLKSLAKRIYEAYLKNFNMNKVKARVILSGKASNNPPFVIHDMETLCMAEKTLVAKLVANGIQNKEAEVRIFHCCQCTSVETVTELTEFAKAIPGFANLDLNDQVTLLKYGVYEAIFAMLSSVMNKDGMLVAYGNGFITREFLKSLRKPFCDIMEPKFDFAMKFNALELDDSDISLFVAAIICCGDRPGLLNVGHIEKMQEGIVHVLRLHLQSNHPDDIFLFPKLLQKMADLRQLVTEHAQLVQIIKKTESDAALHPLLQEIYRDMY
Outline: (§1)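 HEK293 cells were grown in DMEM with 10% FCS, penicillin/streptomycin, sodium pyruvate and nonessential amino acids at 37 °C, 5% CO2. The next day they were transfected in serum-free medium by calcium phosphate with GAL4-PPARα LBD (30 ng), firefly luciferase reporter (50 ng), renilla normalization vector (20 ng) and carrier DNA. Ligands were added 8 h later for 18 h. Efficacy is given as % of maximal gemfibrozil fold induction, from at least three separate experiments.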

[2] = target: T2, Peroxisome proliferator-activated receptor alpha (Homo sapiens) (UniProt Q07869); experiment: Agonist activity at Gal4-fused PPARalpha expressed in HEK293 cells after 18 hrs by dual luciferase reporter gene assay relative to gemfibrozil; format: functional, cell-based; outline: as §1
T2 sequence (whole entry): T1 sequence (Q07869 whole entry)

HEK293 = experiment: Selectivity ratio of EC50 for Gal4-fused PPARalpha expressed in HEK293 cells to EC50 for Gal4-fused PPARgamma expressed in HEK293 cells; format: cell-based
[3] = target: T2, Peroxisome proliferator-activated receptor alpha (Homo sapiens); experiment: Agonist activity at PPARalpha in human HepG2 cells assessed as upregulation of CPT1a mRNA expression at 0.1 to 100 uM after 24 hrs by quantitative RT-PCR analysis; format: functional, cell-based
Outline: (§2)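 HepG2 cells were kept in DMEM with 10% FCS and 1% penicillin/streptomycin and seeded at 5 × 10⁵ cells/well the day before. They were treated 24 h with ligands in DMSO diluted in growth medium, and vehicle-only cells served as controls. Total RNA was taken with TRIzol and DNase-treated. CPT1A mRNA was measured by RT-qPCR against cyclophilin and normalized to vehicle-treated cells. Data are mean ± SEM of four independent determinations run in duplicate.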

[4] = target: T2, Peroxisome proliferator-activated receptor alpha (Homo sapiens); experiment: Agonist activity at PPARalpha in human HepG2 cells assessed as upregulation of CPT1a mRNA expression at 100 uM after 24 hrs by quantitative RT-PCR analysis relative to gemfibrozil; format: functional, cell-based; outline: as §2
[5] = target: T2, Peroxisome proliferator-activated receptor alpha (Homo sapiens); experiment: Agonist activity at PPARalpha in human HepG2 cells assessed as upregulation of CPT1a mRNA expression at 10 uM after 24 hrs by quantitative RT-PCR analysis relative to gemfibrozil; format: functional, cell-based; outline: as §2
[6] = target: T2, Peroxisome proliferator-activated receptor alpha (Homo sapiens); experiment: Agonist activity at PPARalpha in human HepG2 cells assessed as upregulation of CPT1a mRNA expression after 24 hrs by quantitative RT-PCR analysis; format: functional, cell-based; outline: as §2

SMILES	EC50 ([1]; read-out: EC50)	Efficacy [2]	Activity [3]	EC50 ([1]; hek293)	fold change (FC) [4]	fold change (FC) [5]	Activity [6]	Ratio EC50 (HEK293)
O=C(O)CCCCOc1ccc(/N=N/c2ccccc2)cc1	–	–	–	Not Active	–	–	–	–
O=C(O)CCCCOc1ccc(Oc2ccccc2)cc1	–	–	–	Not Active	–	–	–	–
CC(=O)c1ccc(OCCCC(C)(C)C(=O)O)cc1	–	–	–	Not Active	–	–	–	–
CC(C)(CCCOc1ccc(C(=O)/C=C/c2ccccc2)cc1)C(=O)O	61.5 µM	165%	–	–	–	–	–	2.1
Cc1ccc(C)c(OCCCC(C)(C)C(=O)O)c1 [GEMFIBROZIL]	59 µM	–	Active	–	–	–	–	0.7
O=C(O)CCCCOc1ccc(C(=O)/C=C/c2ccccc2)cc1	109 µM	235%	–	–	–	–	–	3
CC(=O)c1ccc(OCCCCC(=O)O)cc1	–	–	–	Not Active	–	–	–	–
CC(C)(CCCOc1ccc(/N=N/c2ccccc2)cc1)C(=O)O	43.7 µM	76%	–	–	–	–	–	0.8

Continued by falling EC50 ([1]; read-out: EC50), values first:

EC50 ([1]; read-out: EC50)	Efficacy [2]	Activity [3]	EC50 ([1]; hek293)	fold change (FC) [4]	fold change (FC) [5]	Activity [6]	SMILES	Ratio EC50 (HEK293)
27.1 µM	123%	–	–	–	–	–	O=C(O)CCCCOc1ccc(C(=O)c2ccccc2)cc1	1
18.8 µM	206%	–	–	–	–	–	O=C(O)CCCCOc1ccc(/C=C/c2ccccc2)cc1	1.1
11.3 µM	94%	inactive	–	–	–	–	C=CCc1ccc(OCCCCC(=O)O)c(OC)c1	0.8
9.3 µM	106%	inactive	–	–	–	–	O=C(O)CCCCOc1ccc(NC(=O)Nc2ccccc2)cc1	1.3
9.3 µM	82%	–	–	–	–	–	CC(C)(CCCOc1ccc(C(=O)c2ccccc2)cc1)C(=O)O	0.9
9.1 µM	118%	–	–	–	–	–	CC(C)(CCCOc1ccc(Oc2ccccc2)cc1)C(=O)O	1.4
6.6 µM	117%	inactive	–	–	–	–	C=CCc1ccc(OCCCC(C)(C)C(=O)O)c(OC)c1	1
1 µM	223%	–	–	6	2	Dose-dependent effect	CC(C)(CCCOc1ccc(/C=C/c2ccccc2)cc1)C(=O)O	1.4

— ChEMBL document CHEMBL1828598, “Discovery of gemfibrozil analogues that activate PPARα and enhance the expression of gene CPT1A involved in fatty acids catabolism” (Eur J Med Chem, 2011)
